In ChEMBL document CHEMBL1136741, “Role of the glycopeptide framework in the antibacterial activity of hydrophobic derivatives of glycopeptide antibiotics” (2003):
≈ marks a conversion by molar mass, not a printed value.

Tests used:
Enterococcus faecalis [1] = test: Antibacterial activity against glycopeptide susceptible Enterococcus faecalis 559 strain; assay type: functional
Method in brief: (§1)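 MIC by broth microdilution in Mueller Hinton broth following NCCLS procedures. Compounds dissolved in 10% DMSO in water, then diluted in broth; test range 128 to 0.13 µg/mL, final DMSO 1.28% to 0.0013% accordingly. Repeat determinations usually identical and always within 2-fold. Strain 533 is a clinical isolate; strain 602 is a clinical S. haemoliticus isolate.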

[2] = system: Staphylococcus epidermidis; test: Antibacterial activity against Staphylococcus epidermis 533 strain; assay type: functional
Staphylococcus aureus [3] = test: Antibacterial activity against glycopeptide intermediate resistant Staphylococcus aureus 3798 strain; assay type: functional
Method in brief: (§2)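 MIC by broth microdilution in Mueller Hinton broth following NCCLS procedures. Compounds were dissolved in 10% DMSO in water, then diluted in broth. Final DMSO was 1.28% at 128 µg/mL antibiotic down to 0.0013% at 0.13 µg/mL. Repeat determinations were usually identical and always within 2-fold.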

Enterococcus faecium [4] = test: Antibacterial activity against glycopeptide susceptible Enterococcus faecium 568 strain; assay type: functional; method in brief: as §1
[5] = system: Staphylococcus haemolyticus; test: Antibacterial activity against Staphylococcus haemolyticus 602 strain
Enterococcus faecalis [6] = test: Antibacterial activity against glycopeptide resistant Enterococcus faecalis 560 strain; assay type: functional; method in brief: as §2
Enterococcus faecium [7] = test: Antibacterial activity against glycopeptide resistant Enterococcus faecium 569 strain; assay type: functional; method in brief: as §2
Staphylococcus aureus [8] = test: Antibacterial activity against glycopeptide intermediate resistant Staphylococcus aureus 3797 strain; assay type: functional; method in brief: as §2

**Q.** Which results are given for `CN[C@H](CC(C)C)C(=O)N[C@H]1C(=O)N[C@@H](CC(N)=O)C(=O)N[C@H]2C(=O)N[C@H]3C(=O)N[C@H](C(=O)N[C@H](C(=O)O)c4cc(O)cc(O)c4-c4cc3ccc4O)[C@H](O[C@@H]3C[C@@](C)(N)[C@H](O)[C@@H](C)O3)c3ccc(cc3)Oc3cc2cc(c3O[C@H]2O[C@@H](CO)[C@H](O)[C@@H](O)[C@@H]2O[C@H]2C[C@](C)(N)[C@@H](O)[C@H](C)O2)Oc2ccc(cc2Cl)[C@H]1O` [EREMOMYCIN]?
**A.** MIC (Enterococcus faecalis [1]): 0.25 µg/mL (≈ 0.16 µM); MIC [2]: 0.25 µg/mL (≈ 0.16 µM); MIC (Staphylococcus aureus [3]): 8 µg/mL (≈ 5.13 µM); MIC (Enterococcus faecium [4]): 0.25 µg/mL (≈ 0.16 µM); MIC [5]: 0.25 µg/mL (≈ 0.16 µM); MIC (Enterococcus faecalis [6]): > 128 µg/mL; MIC (Enterococcus faecium [7]): > 128 µg/mL; MIC (Staphylococcus aureus [8]): 8 µg/mL (≈ 5.13 µM)

**Q.** What does the source list for `N[C@H]1C(=O)N[C@@H]2Cc3ccc(c(Cl)c3)Oc3cc4cc(c3O)Oc3ccc(cc3Cl)[C@@H](O)[C@@H]3NC(=O)[C@H](NC(=O)[C@@H]4NC(=O)[C@@H](NC2=O)c2cc(O)cc(c2)Oc2cc1ccc2O)c1ccc(O)c(c1)-c1c(O)cc(O)cc1[C@@H](C(=O)O)NC3=O` [TEICOPLANIN AGLYCON]?
**A.** MIC (Enterococcus faecalis [1]): 0.13 µg/mL (≈ 0.108 µM); MIC [2]: 0.25 µg/mL (≈ 0.209 µM); MIC (Staphylococcus aureus [3]): 1 µg/mL (≈ 0.834 µM); MIC (Enterococcus faecium [4]): 0.13 µg/mL (≈ 0.108 µM); MIC [5]: 0.25 µg/mL (≈ 0.209 µM); MIC (Enterococcus faecalis [6]): > 128 µg/mL; MIC (Enterococcus faecium [7]): > 128 µg/mL; MIC (Staphylococcus aureus [8]): 1 µg/mL (≈ 0.834 µM)
